Source: publication PMC3288198 (ACS Chemical Biology, 2011)
Entries after “also recorded” stand apart in the source; their conditions may differ. Like-named read-outs stand apart in the source and are kept apart here. Where a SMILES comes first, the peptide text is derived from it. The star is where a group is joined. Cbz = O=C(OCc1ccccc1)*

Experiments:
[1] = system: FLT-3 and STAT5; test: Western blot of FLT-3 and STAT5 levels in MV4-11 cells; assay type: cell-based, human; conditions: for effect on FLT-3 and STAT5 protein levels: 3 hr post-treatment
Procedure, shortened: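 MV4-11 cells cultured with 10% heat-inactivated FBS at 37°C, 5% CO2. Exposed to a concentration series of test compound, harvested 3 hr post-treatment. Lysed in low-salt Tris pH 7.4 buffer containing 1 μM TSA and sonicated. Lysates denatured in LDS and run on 4–12% gradient gels. Blots probed for FLT-3, STAT5, Erk and phospho-Erk; HRP secondary with ECL detection.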

[2] = system: full panel of human recombinant HDAC enzymes; test: Inhibition profile over full panel of HDACs; assay type: biochemical
Procedure, shortened: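 Panel of recombinant human HDAC1–11, 12-point titration of test compound per isozyme. Substrates: AMC-K(Ac)GL for HDAC1, 2, 3/N-CoR2, 6 and 10; AMC-K(TFA)GL for HDAC4, 5, 7, 8, 9 and 11. Peptidase-released MCA fluorescence at ex 355/em 460 nm, normalised to controls. IC50 by non-linear regression.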

[3] = system: Hsp90 acetylation; test: Immunoprecipitation/immunoblot of Hsp90 acetylation in MV4-11 cells; assay type: cell-based, human; conditions: 3 hr post-treatment
Procedure, shortened: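 MV4-11 AML cells (10% heat-inactivated FBS, 37°C, 5% CO2) treated with test compound, harvested 3 hr post-treatment. Cells washed in cold HBSS, lysed 30 min in low-salt buffer (50 mM Tris-HCl pH 7.4, 150 mM NaCl, 10% glycerol, Triton X-100, protease/phosphatase inhibitors, 1 μM TSA), then sonicated. Hsp90 pulled down on Hsp90-conjugated beads for 1 hr. Blots probed for Hsp90, acetyl-lysine and acetyl-Hsp90 K69.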

[4] = system: ubiquitinated protein; test: Western blot of total ubiquitinated protein in MV4-11 cells; assay type: cell-based, human; conditions: within 3 hr
[5] = molecular target: T1, HDAC6 (Homo sapiens, UniProt Q9UBN7); test: HDAC deacetylase homogenous fluorescence assay, HDAC6; assay type: biochemical; conditions: for concentration above which HDAC6 was inhibited: data not shown
T1 sequence (Q9UBN7 1-1215): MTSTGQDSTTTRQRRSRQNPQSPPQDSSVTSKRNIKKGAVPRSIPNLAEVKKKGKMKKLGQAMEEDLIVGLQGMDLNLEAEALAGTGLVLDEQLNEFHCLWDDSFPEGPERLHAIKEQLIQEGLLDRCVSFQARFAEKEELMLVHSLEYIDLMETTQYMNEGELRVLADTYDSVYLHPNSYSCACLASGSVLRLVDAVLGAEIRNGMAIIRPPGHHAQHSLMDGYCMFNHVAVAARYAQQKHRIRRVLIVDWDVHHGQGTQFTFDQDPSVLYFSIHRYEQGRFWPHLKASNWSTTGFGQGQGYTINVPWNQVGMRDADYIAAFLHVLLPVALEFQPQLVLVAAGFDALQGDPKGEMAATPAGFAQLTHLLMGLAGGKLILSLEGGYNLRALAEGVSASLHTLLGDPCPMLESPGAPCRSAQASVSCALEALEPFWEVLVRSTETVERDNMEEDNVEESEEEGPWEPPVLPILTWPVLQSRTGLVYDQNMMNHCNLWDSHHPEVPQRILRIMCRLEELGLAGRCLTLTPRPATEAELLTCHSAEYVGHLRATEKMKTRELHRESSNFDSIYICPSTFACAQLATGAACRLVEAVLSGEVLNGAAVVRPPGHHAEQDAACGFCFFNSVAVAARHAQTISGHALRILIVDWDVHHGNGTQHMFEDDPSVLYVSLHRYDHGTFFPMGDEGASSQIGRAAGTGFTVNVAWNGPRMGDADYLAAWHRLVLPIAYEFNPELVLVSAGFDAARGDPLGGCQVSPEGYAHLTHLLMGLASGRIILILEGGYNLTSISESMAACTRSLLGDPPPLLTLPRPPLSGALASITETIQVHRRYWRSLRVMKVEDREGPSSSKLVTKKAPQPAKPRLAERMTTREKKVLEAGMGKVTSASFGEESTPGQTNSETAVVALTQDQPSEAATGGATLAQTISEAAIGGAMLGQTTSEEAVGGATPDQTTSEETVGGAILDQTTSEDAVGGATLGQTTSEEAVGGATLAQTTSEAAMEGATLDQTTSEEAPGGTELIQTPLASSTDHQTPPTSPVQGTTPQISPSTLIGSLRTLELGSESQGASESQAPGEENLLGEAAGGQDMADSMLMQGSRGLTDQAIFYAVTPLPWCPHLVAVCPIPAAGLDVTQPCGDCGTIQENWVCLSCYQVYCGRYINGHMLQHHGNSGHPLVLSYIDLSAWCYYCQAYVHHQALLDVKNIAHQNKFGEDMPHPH
Procedure, shortened: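 Baculovirus-expressed recombinant human enzyme (HDAC3 as HDAC3/N-CoR2 complex) incubated with serially diluted test compound over a 12-point titration. Substrate: acetylated AMC-K(Ac)GL. Deacetylated product cleaved by lysine peptidase to free MCA, read at ex 355/em 460 nm. Data normalised to control plate by plate. IC50 and SD from non-linear regression; Ki via Cheng-Prusoff, Ki = IC50/(1+[S]/Km).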

[6] = system: acetylated tubulin; test: Western blot of acetylated tubulin in MV4-11 cells; assay type: cell-based, human
Procedure, shortened: (§1)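 MV4-11 cells (10% heat-inactivated FBS, 37°C, 5% CO2) treated with test compound at a range of concentrations. Washed in cold HBSS and lysed 30 min in low-salt Tris pH 7.4 buffer with protease/phosphatase inhibitors and 1 μM TSA, then sonicated. LDS-denatured lysates run on 4–12% gradient gels. Probes: acetyl-H3, acetyl-H4, total H3, acetyl-α-tubulin, tubulin. HRP secondary, ECL read-out.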

[7] = system: mitogen stimulated proliferating PBMC; test: MTS cell proliferation assay, proliferating PBMC; assay type: cell-based, human; conditions: proliferating PBMC vs AML cells ex vivo
[8] = system: acetylated histone H3 and H4; test: Western blot of acetylated histone H3/H4 in MV4-11 cells; assay type: cell-based, human
Procedure, shortened: as §1

[9] = system: acetylated tubulin; test: Western blot of acetylated tubulin in PBMC; assay type: cell-based, human; conditions: PBMC from normal donors, 3 hr post-treatment
[10] = system: Hsp90 acetylation; conditions: 16 hrs post inhibitor treatment; cited from earlier work
[11] = system: HDAC6; conditions: cited from earlier work

Compound	induction of Hsp90 acetylation [3]	effect on FLT-3 and STAT5 protein levels [1]	induction of acetylated tubulin [6]	effect on acetylated histone H3/H4 levels [8]	also measured
CC(C)C[C@@H](C=O)NC(=O)[C@H](CC(C)C)NC(=O)[C@H](CC(C)C)NC(=O)OCc1ccccc1 [MG132] (Cbz-Leu-Leu-Leu-aldehyde)	–	–	–	–	prevention of STAT5 degradation caused by HDAC6 inhibition ([1]; 10 μM MG132 co-treatment): did not prevent STAT5 degradation; rescue of FLT-3 degradation caused by HDAC6 inhibition ([1]; 10 μM MG132 co-treatment): rescued
O=C1C=C(NCc2ccccc2)C(=O)c2ccccc21 [NQN-1, 2-benzyl-amino-naphthoquinone]	induces Hsp90 acetylation	decrease within 3 hr	selectively induced hyperacetylated tubulin	without an increase in histone H3 and H4 acetylation; also recorded: unexpectedly caused a decrease in acetylated histone H4	HDAC inhibition profile / selectivity over the panel [2]: did not inhibit other HDACs in our panel; total ubiquitinated protein level [4]: increase in total ubiquitinated protein level; IC50 ([5]; read-out: HDAC6 IC50, 12 point titration, acetylated substrate): 5.54 ± 0.9 µM; Ki ([5]; read-out: HDAC6 Ki, converted from IC50 using Cheng-Prusoff equation): 1.3 ± 0.22 µM; selectivity, proliferating PBMC over AML (MV4-11) cell toxicity [7]: 4 fold; tubulin acetylation level in PBMC [9]: did not increase
O=C(CCCCCCC(=O)Nc1ccccc1)NO [SAHA, Suberoylanilide hydroxamic acid]	did not induce Hsp90 acetylation	did not induce Hsp90 acetylation or reduce FLT-3 and STAT5 levels	induces both acetylated tubulin and histone	induces both acetylated tubulin and histone	–
CC(/C=C/C(=O)NO)=C\[C@@H](C)C(=O)c1ccc(N(C)C)cc1 [TSA]	did not induce Hsp90 acetylation	did not induce Hsp90 acetylation or reduce FLT-3 and STAT5 levels	–	–	–
CC1=C(C/C=C(\C)CCC[C@H](C)CCC[C@H](C)CCCC(C)C)C(=O)c2ccccc2C1=O [Vitamin K1]	–	–	–	–	concentration above which HDAC6 was inhibited [5]: above 200 μM
Cc1ccc(NC(=O)CCCCCC(=O)Nc2ccccc2N)cc1 [inhibitor 106]	did not induce Hsp90 acetylation	did not induce Hsp90 acetylation or reduce FLT-3 and STAT5 levels	–	only induces hyperacetylated histone H3/H4	–
O=C(CCCCCCC(=O)Nc1ccc([C@H]2O[C@@H](CSc3nc(-c4ccccc4)c(-c4ccccc4)o3)C[C@@H](c3ccc(CO)cc3)O2)cc1)NO [tubacin]	–	–	–	decreases in acetylated histones	induction of Hsp90 acetylation [10]: does not significantly increase Hsp90 acetylation
CN1CCc2c(c3ccccc3n2Cc2ccc(C(=O)NO)cc2)C1 [tubastatin A]	No induction of Hsp90 acetylation	–	higher induction of tubulin acetylation	decreases in acetylated histones	selectivity for HDAC6 over HDAC1 [11]: > 1000
CC1=CC(=O)c2ccccc2C1=O [vitamin K3, 2-methyl-naphthoquinone]	–	–	–	–	HDAC inhibition profile / selectivity over the panel [2]: selectively inhibited HDAC6 and HDAC8 at low μM; IC50 [5]: 25 µM
Vitamin K2	–	–	–	–	concentration above which HDAC6 was inhibited [5]: above 200 μM
